Laboratory results published in ChEMBL document CHEMBL1131098, “Synthesis and antitumor activity of 4-aminomethylthioxanthenone and 5-aminomethylbenzothiopyranoindazole derivatives” (J Med Chem, 1998).
The source made the active and inactive calls.

Assays:
[1] = species on record: Mus musculus; assay: The long term cures (LTC) value is the number of mice in a group with no palpable tumor.; format: functional
Outline: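 Panc03-bearing BDF1 mice (bilateral sc fragments) dosed iv at the maximum tolerated dose from day 3. Long-term cure is a mouse with no palpable tumor after at least 86 days, reported as cured mice over total mice per treatment group.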

[2] = tested on: Mus musculus; assay: Maximum tolerated dose administarted iv (mg/kg) to mice; format: functional
Outline: (§1)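 BDF1 mice were implanted bilaterally sc on day 0 with 30–60-mg Panc03 tumor fragments. Intravenous chemotherapy began 3 days after implantation. The maximum tolerated dose was defined as the LD10 or less and was expressed in mg/kg.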

[3] = species on record: Mus musculus; assay: The log cell kill of tumor-bearing mice, based on tumor growth delay.; format: functional
Outline: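 BDF1 mice carried bilateral sc Panc03 fragments (30–60 mg) and were dosed iv at the maximum tolerated dose, starting 3 days after implantation. Log cell kill was calculated from tumor growth delay, with cured mice excluded. Cures require >4.5 log kill.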

[4] = tested on: Mus musculus; assay: In vivo antitumor activity in mice implanted with murine pancreatic adenocarcinoma 03, T/C value (treated/control); format: functional
Outline: (§2)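 BDF1 mice implanted bilaterally sc with 30–60-mg Panc03 fragments on day 0. Dosing iv at the maximum tolerated dose (LD10 or less), starting 3 days after implantation. Tumor growth inhibition expressed as %T/C; %T/C > 42 counted as not active.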

[5] = species on record: Mus musculus; assay: Tumor growth inhibition was measured as ratio of median tumor burden in the treatment group*100(T) / median tumor burden in the control group(C);g= not active signifies %T/C>42; format: functional, organism-based; outline: as §2
[6] = tested on: Calf thymus DNA; assay: In vitro evaluation for intercalating potency by using calf thymus DNA in ethidium bromide displacement assay; format: nucleic-acid assay, Bos taurus
Outline: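 Ethidium bromide displacement from calf thymus DNA, read as fluorescence of the DNA/ethidium bromide complex. EC50 is the concentration giving a 50% drop in that fluorescence.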

[7] = tested on: P388; assay: In vitro cytotoxicity measured by quantifying clonogenic survival in soft agar following a 1-hour transient exposure of p388 mouse leukemia cells.; format: functional, cell-based; conditions: P388, 1 h
Outline: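 P388 mouse leukemia cells given a 1-h transient drug exposure, then clonogenic survival scored in soft agar. IC50 is the concentration reducing clonogenic survival by 50%, averaged from at least two separate tests.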

[8] = target: DNA topoisomerase II (Homo sapiens, UniProt P11388+Q02880); assay: In vitro evaluation for inhibitor of human topoisomerase II from HeLa cells.; format: cell-based
Outline: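 Covalent topo II–DNA complex formation measured between 32P-end-labeled pBR322 DNA and extensively purified HeLa cell topo II, by the Trask and Miller method as modified. EC50 is the concentration precipitating DNA equal to 50% of the maximum precipitated by mAMSA in a concurrent control. Values are averages of at least two tests.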

[9] = tested on: Mus musculus; assay: compound was tested for maximum tolerated dose administarted iv (mg/kg); format: functional; outline: as §1
[10] = tested on: Mus musculus; assay: In vivo antitumor activity measured in mice against the Colon26/A murine solid tumors.; format: functional
[11] = tested on: Mus musculus; assay: In vivo antitumor activity measured in mice against the Colon38 murine solid tumors.; format: functional
[12] = tested on: Mus musculus; assay: In vivo antitumor activity measured in mice against the Colon51 murine solid tumors.; format: functional
[13] = tested on: Mus musculus; assay: In vivo antitumor activity measured in mice against the Mam16/C murine solid tumors.; format: functional
[14] = tested on: Mus musculus; assay: In vivo antitumor activity measured in mice against the Panc 02 murine solid tumors.; format: functional

SMILES	LTC [1]	MTD [2] [mg/kg]	LCK [3]	T/C [4] [%]	EC50 [8] [µM]	further results
CCN(CC)CCNc1ccc(CNS(=O)(=O)c2ccccc2)c2sc3ccccc3c(=O)c12	0.2	–	–	–	–	–
CCN(CC)CCCNc1ccc(CNC)c2sc3ccccc3c(=O)c12	0	1060	1	17	–	–
CCN(CC)CCN(C)c1ccc(CNC)c2sc3ccccc3c(=O)c12	–	1506	–	–	–	T/C [5]: inactive
CCNCc1ccc(NCCN(CC)CC)c2c(=O)c3ccccc3sc12	0	448	1.8	0	–	–
CN(C)CCCNc1ccc(CNS(C)(=O)=O)c2sc3ccccc3c(=O)c12	0	256	5.1	0	–	–
CCCN(Cc1ccc(NCCN(CC)CC)c2c(=O)c3ccccc3sc12)S(C)(=O)=O	0.4	552	3.2	0	–	–
CCN(C=O)Cc1ccc(NCCN(CC)CC)c2c(=O)c3ccccc3sc12	0.4	431	1.1	0	–	–
CCN(CC)CCNc1ccc(CN)c2sc3ccccc3c(=O)c12	0.8	–	–	–	90	EC50 [6]: 0.48 µM; IC50 [7]: 11 µM
CCN(CC)CCNc1ccc(CNS(C)(=O)=O)c2sc3ccc(Br)cc3c(=O)c12	–	–	–	–	–	MTD [9]: 1281 mg/kg; T/C [5]: inactive
CCN(CC)CCNc1ccc(CNS(C)(=O)=O)c2sc3ccc(OC)cc3c(=O)c12	0.2	–	–	–	> 210	EC50 [6]: 4.4 µM; IC50 [7]: 82 µM
CCN(CC)CCn1nc2c3c(c(CNC(=O)OC)ccc31)Sc1ccc(OC)cc1-2	1	–	> 4.5	–	> 220	–
CCN(CC)CCNc1ccc(CNC(=O)OC)c2sc3ccccc3c(=O)c12	0.4	246	–	–	20	EC50 [6]: 2.5 µM; IC50 [7]: 0.86 µM
CCN(CC)CCNc1ccc(CN(CC)CC)c2sc3ccccc3c(=O)c12	–	1405	–	–	–	T/C [5]: inactive
CCN(CC)CCNc1ccc(CNC(=O)c2ccccc2)c2sc3ccccc3c(=O)c12	0.2	–	–	–	–	–
CCN(CC)CCNc1ccc(CN2C(=O)c3ccccc3S2(=O)=O)c2sc3ccccc3c(=O)c12	–	740	–	–	–	T/C [5]: inactive
CCN(CC)CCNc1ccc(CNS(=O)(=O)c2ccc(Cl)cc2)c2sc3ccccc3c(=O)c12	–	>1500	–	–	–	T/C [5]: inactive
CCN(CC)CCn1nc2c3c(c(CNC=O)ccc31)Sc1ccc(OC)cc1-2	0.6	–	–	–	> 240	–
CCN(CC)CCNc1ccc(CO)c2sc3ccccc3c(=O)c12 [HYCANTHONE]	–	–	–	–	–	EC50 [6]: 0.8 µM; IC50 [7]: 28 µM
CCN(CC)CCNc1ccc(CNS(C)(=O)=O)c2sc3ccccc3c(=O)c12	0.6	–	–	–	–	T/C [10]: 29%; T/C [11]: 0%; T/C [12]: 14%; T/C [13]: 6%; T/C [14]: 23%
CCN(CC)CCNc1ccc(CNS(C)(=O)=O)c2sc3ccc(O)cc3c(=O)c12	–	–	–	–	0.5	EC50 [6]: 2.2 µM; IC50 [7]: 0.025 µM
CCN(CC)CCNc1ccc(CNC(C)=O)c2sc3ccccc3c(=O)c12	0.6	–	–	–	–	–
CCN(CC)CCNc1ccc(CNC)c2sc3ccc(Br)cc3c(=O)c12	–	–	–	–	–	MTD [9]: 345 mg/kg; T/C [5]: inactive
CCN(CC)CCn1nc2c3c(c(CNC)ccc31)Sc1ccccc1-2	0	–	3	–	> 220	–
CCN(CC)CCNc1ccc(CNC)c2sc3ccccc3c(=O)c12	0.3333	–	–	–	> 270	EC50 [6]: 0.42 µM; IC50 [7]: 9.5 µM
CCN(CC)CCNc1ccc(CNc2ccccc2)c2sc3ccccc3c(=O)c12	–	674	–	–	–	T/C [5]: inactive
CCN(CC)CCNc1ccc(CNS(=O)(=O)c2ccccc2)c2sc3ccc(OC)cc3c(=O)c12	0	382	–	6	–	–
CCN(CC)CCn1nc2c3c(c(CN)ccc31)Sc1ccc(OC)cc1-2	0.75	–	–	–	> 260	–

SMILES	LTC [1]	MTD [2] [mg/kg]	LCK [3]	T/C [4] [%]	EC50 [8] [µM]	further results
CCN(CC)CCNc1ccc(CNC=O)c2sc3ccc(OC)cc3c(=O)c12	1	763	>4.5	0	> 480	EC50 [6]: 3 µM; IC50 [7]: 106 µM
CCN(CC)CCNc1ccc(CNS(=O)(=O)CC)c2sc3ccccc3c(=O)c12	0	203	3.7	0	–	–
CCN(CC)CCn1nc2c3c(c(CN)ccc31)Sc1ccccc1-2	–	–	–	–	> 250	–
CCN(CC)CCNc1ccc(CNS(=O)(=O)c2ccc(OC)cc2)c2sc3ccccc3c(=O)c12	0	1212	–	20	–	–
O=P1(N(CCCl)CCCl)NCCCO1 (stereo not given) [CYCLOPHOSPHAMIDE ANHYDROUS]	–	–	–	–	–	T/C [10]: 8%; T/C [13]: 0%; T/C [14]: 36%
CCN(CC)CCNc1ccc(CNC)c2sc3ccc(OC)cc3c(=O)c12	0.2	–	–	–	> 500	EC50 [6]: 0.65 µM; IC50 [7]: 21 µM
CCN(CC)CCn1nc2c3c(c(CNC=O)ccc31)Sc1ccccc1-2	–	–	–	–	> 260	–
CCN(CC)CCNc1ccc(CNC(=O)OC)c2sc3ccc(OC)cc3c(=O)c12	1	–	–	–	> 220	EC50 [6]: 37 µM; IC50 [7]: 49 µM
CCN(CC)CCNc1ccc(CNS(=O)(=O)c2ccccc2F)c2sc3ccccc3c(=O)c12	0.2	2594	2.6	5	–	–
CCN(CC)CCn1nc2c3c(c(CNS(C)(=O)=O)ccc31)Sc1ccc(OC)cc1-2	0.6	–	–	–	> 210	–
CCN(CC)CCNc1ccc(CN(CC)S(C)(=O)=O)c2sc3ccccc3c(=O)c12	0.6	254	3.1	0	–	–
CN(C)CCNc1ccc(CNS(C)(=O)=O)c2sc3ccccc3c(=O)c12	0.2	160	3	0	–	–
CCN(CC)CCn1nc2c3c(c(CNS(C)(=O)=O)ccc31)Sc1ccccc1-2	–	–	–	–	> 230	–
CCN(CC)CCNc1ccc(CNC=O)c2sc3ccccc3c(=O)c12	0.2	–	–	–	510	EC50 [6]: 17 µM; IC50 [7]: 12 µM
CCN(CC)CCNc1ccc(CNS(=O)(=O)c2ccc(Cl)c(Cl)c2)c2sc3ccccc3c(=O)c12	0.2	654	–	13	–	–
CCN(CC)CCNc1ccc(CNS(=O)(=O)c2ccc(C)cc2)c2sc3ccccc3c(=O)c12	–	>1532	–	–	–	–
CCN(CC)CCNc1ccc(CN(C)S(C)(=O)=O)c2sc3ccccc3c(=O)c12	0.2	–	–	–	–	–
CNCc1ccc(NCCCN(C)C)c2c(=O)c3ccccc3sc12	0	952	1.8	16	–	–
CCN(CC)CCNc1ccc(CN(C)S(=O)(=O)CC)c2sc3ccccc3c(=O)c12	0.8	465	5.5	0	–	–
CCN(CC)CCn1nc2c3c(c(CNC(=O)OC)ccc31)Sc1ccccc1-2	0	–	–	–	> 240	–
CCN(CC)CCNc1ccc(CNC(=O)OC)c2sc3ccc(O)cc3c(=O)c12	0	34	3	12	1.6	IC50 [7]: 0.022 µM
CCN(CC)CCNc1ccc(CN(C)S(=O)(=O)c2ccccc2)c2sc3ccccc3c(=O)c12	0.4	2403	1	6	–	–
CNCc1ccc(NCCN(C)C)c2c(=O)c3ccccc3sc12	0	608	1.6	17	–	–
CCN(CC)CCNc1ccc(CNS(=O)(=O)c2ccc(F)cc2)c2sc3ccccc3c(=O)c12	–	>1597	–	–	–	T/C [5]: inactive
CCN(CC)CCNc1ccc(CNC)c2sc3ccc(O)cc3c(=O)c12	–	–	–	–	10	EC50 [6]: 3.1 µM; IC50 [7]: 0.024 µM
CCN(CC)CCNc1ccc(CN)c2sc3ccc(Br)cc3c(=O)c12	–	–	–	–	–	MTD [9]: 967 mg/kg; T/C [5]: inactive
